Laboratory results from ChEMBL document CHEMBL1123625, “Synthesis and antitumor activity of tropolone derivatives. 6. Structure-activity relationships of antitumor-active tropolone and 8-hydroxyquinoline derivatives” (J Med Chem, 1987).
Converted amounts (≈) assume the structure as drawn. The source made the active and inactive calls. The rule behind the calls is not given here.

What was measured:
[1] = system: Mus musculus; assay: Antitumor activity against leukemia P388 cell line in mice was determined at 10 mg/kg intraperitoneal dose; format: functional
Method in brief: (§1)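 Mice bearing leukemia P388, dosed intraperitoneally; activity read out as % T/C.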

[2] = Antitumor activity was determined by the ability to inhibit KB cell growth; format: functional, cell-based; settings: Homo sapiens
Method in brief: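 KB cell growth inhibition, reported as IC50 in μg/mL.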

[3] = system: Mus musculus; assay: Antitumor activity against leukemia P388 cell line in mice was determined at 20 mg/kg intraperitoneal dose; format: functional; method in brief: as §1
[4] = system: Mus musculus; assay: Antitumor activity against leukemia P388 cell line in mice was determined at 2.5 mg/kg intraperitoneal dose; format: functional; method in brief: as §1
[5] = system: Mus musculus; assay: Antitumor activity against leukemia P388 cell line in mice was determined at 40 mg/kg intraperitoneal dose; format: functional; method in brief: as §1
[6] = system: Mus musculus; assay: Antitumor activity against leukemia P388 cell line in mice was determined at 12.5 mg/kg intraperitoneal dose; format: functional; method in brief: as §1
[7] = system: Mus musculus; assay: Antitumor activity against leukemia P388 cell line in mice was determined at 25 mg/kg intraperitoneal dose; format: functional; method in brief: as §1
[8] = system: Mus musculus; assay: Antitumor activity against leukemia P388 cell line in mice was determined at 50 mg/kg intraperitoneal dose; format: functional; method in brief: as §1
[9] = system: Mus musculus; assay: Antitumor activity against leukemia P388 cell line in mice was determined at 400 mg/kg intraperitoneal dose; IA means inactive; format: functional, organism-based; design: dose 400 mg/kg; method in brief: as §1
[10] = system: Mus musculus; assay: Antitumor activity against leukemia P388 cell line in mice was determined at 6.3 mg/kg intraperitoneal dose; format: functional; method in brief: as §1
[11] = system: Mus musculus; assay: Antitumor activity against leukemia P388 cell line in mice was determined at 3.1 mg/kg intraperitoneal dose; format: functional; method in brief: as §1
[12] = system: Mus musculus; assay: Antitumor activity against leukemia P388 cell line in mice was determined at 400 mg/kg intraperitoneal dose; format: functional; method in brief: as §1
[13] = system: Mus musculus; assay: Antitumor activity against leukemia P388 cell line in mice was determined at 100 mg/kg intraperitoneal dose; format: functional; method in brief: as §1

Oc1c(C(c2cccs2)c2ccc3cccnc3c2O)ccc2cccnc12
T/C [1]: 125% | IC50 [2]: < 0.3 µg/mL | T/C [3]: 136% | T/C [4]: 108%

Oc1c(C(c2ccco2)c2ccc3cccnc3c2O)ccc2cccnc12
T/C [1]: 113% | IC50 [2]: < 0.3 µg/mL | T/C [3]: 120% | T/C [5]: 138%

COc1ccc(C(c2ccc3cccnc3c2O)c2oc(CO)cc(=O)c2O)cc1 (centres undefined)
T/C [6]: 120% | T/C [7]: 138% | IC50 [2]: < 0.3 µg/mL | T/C [8]: 135%

Oc1c(C2OCCc3ccccc32)ccc2cccnc12 (centres undefined)
T/C [9]: inactive | IC50 [2]: 1.3 µg/mL (≈ 4.69 µM)

COc1ccc(C(c2c(O)ccc3ncccc23)c2c(O)ccc3ncccc23)cc1
T/C [9]: inactive | IC50 [2]: 17 µg/mL (≈ 41.6 µM)

COc1ccc(C(c2ccc(C(C)C)cc(=O)c2O)c2oc(CO)cc(=O)c2O)cc1 (centres undefined)
T/C [6]: 128% | T/C [7]: 146% | IC50 [2]: 0.5 µg/mL (≈ 1.18 µM) | T/C [8]: 152%

COc1ccc(C(c2ccc3cccnc3c2O)c2ccc3cccnc3c2O)cc1
T/C [6]: 164% | T/C [10]: 128% | T/C [11]: 111% | IC50 [2]: < 0.3 µg/mL

CCOC(c1ccc(OC)cc1)c1ccc2cccnc2c1O (centres undefined)
T/C [12]: 129% | IC50 [2]: 0.8 µg/mL (≈ 2.59 µM) | T/C [13]: 112%

CC(C)c1ccc(C2OCCc3ccccc32)c(O)c(=O)c1 (centres undefined)
T/C [13]: 112%

COc1ccc(C(c2ccc(C(C)C)cc(=O)c2O)c2ccc(C(C)C)cc(=O)c2O)cc1
T/C [1]: 170% | IC50 [2]: < 0.3 µg/mL

CCOC(c1ccccc1)c1ccc(C(C)C)cc(=O)c1O (centres undefined)
T/C [9]: inactive | IC50 [2]: < 0.3 µg/mL

CCOC(c1ccc(OC)cc1)c1c(O)ccc2ncccc12 (centres undefined)
T/C [9]: inactive | IC50 [2]: 44 µg/mL (≈ 142 µM)
